ChEMBL document CHEMBL1135737, “Water stability and cytotoxic activity relationship of a series of ferrocenium derivatives. ESR insights on the radical production during the degradation process” (J Med Chem, 2002)

What was measured:
MCF7 [1] = assay: In vitro cytotoxicity of compound against MCF-7 cell line expressed as percent of viable cells compared to untreated control at a concentration of 50 uM; type: functional, cell-based; conditions: Homo sapiens
Method in brief: (§1)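 First screen: exponential-phase MCF-7 cells (DMEM with 25 mM HEPES, 10% FCS, 37 °C, 5% CO2), 250000/well, given the ferrocenium salt 5–500 μM continuously for 48 h from 24 h after seeding. MTT (5 mg/mL in saline) added for 60 min; formazan read at 570 nm with 690 nm correction. Percent viable versus untreated control; mean of three replications.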

MCF7 [2] = assay: In vitro cytotoxicity of compound against MCF-7 cell line expressed as percent of viable cells compared to untreated control at a concentration of 500 uM; type: functional, cell-based; conditions: Homo sapiens; method in brief: as §1
MCF7 [3] = assay: In vitro cytotoxicity of compound against MCF-7 cell line expressed as percent of viable cells compared to untreated control at a concentration of 5 uM; type: functional, cell-based; conditions: Homo sapiens; method in brief: as §1
MCF7 [4] = assay: In vitro cytotoxicity of compound against MCF-7 cell line expressed as percent of viable cells compared to untreated control at a concentration of 10 uM; type: functional, cell-based; conditions: Homo sapiens; method in brief: as §1
MCF7 [5] = assay: In vitro cytotoxicity of compound against MCF-7 cell line expressed as percent of viable cells compared to untreated control at a concentration of 100 uM; type: functional, cell-based; conditions: Homo sapiens; method in brief: as §1
MCF7 [6] = assay: Concentration required to reduce to 50% the number of MCF-7 cells with respect to untreated control after exposure to compound for 24 h; type: functional, cell-based, Homo sapiens
Method in brief: (§2)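 MCF-7 cells (DMEM with 25 mM HEPES, 2 mM L-glutamine, 10% FCS; 37 °C, 5% CO2) in exponential growth, 250000 cells/well, dosed after 24 h at 10, 50, 100, 500 μM for 2, 12, 24 or 48 h. Medium then replaced; MTT read at 570 nm (690 nm background) 5 days from start, versus time-matched washed control. IC50 from three replications.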

MCF7 [7] = assay: Concentration required to reduce to 50% the number of MCF-7 cells with respect to untreated control after exposure to compound for 48 h; type: functional, cell-based, Homo sapiens; method in brief: as §2
MCF7 [8] = assay: Concentration required to reduce to 50% the number of MCF-7 cells with respect to untreated control after exposure to compound for 12 h; type: functional, cell-based, Homo sapiens; method in brief: as §2
MCF7 [9] = assay: Concentration required to reduce to 50% the number of MCF-7 cells with respect to untreated control after exposure to compound for 2 h; type: functional, cell-based, Homo sapiens; method in brief: as §2
MCF7 [10] = assay: In vitro cytotoxicity against MCF-7 cell line expressed as percent of viable cells compared to untreated control at a concentration of 50 uM for 24 h; type: functional, cell-based; conditions: Homo sapiens
Method in brief: (§3)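 Viability in MCF-7 cells (DMEM, 25 mM HEPES, 10% FCS, 37 °C, 5% CO2) seeded 250000/well and treated after 24 h for 24 h. Medium then replaced with fresh; MTT formazan read at 570 nm minus 690 nm, 5 days after treatment start. Percent of the untreated control washed at the same time; mean of three independent experiments.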

MCF7 [11] = assay: In vitro cytotoxicity against MCF-7 cell line as percent of viable cells compared to control at a concentration of 30 uM; type: functional, cell-based; conditions: Homo sapiens
MCF7 [12] = assay: In vitro cytotoxicity against MCF-7 cell line as percent of viable cells compared to control at a concentration of 5 uM; type: functional, cell-based; conditions: Homo sapiens
MCF7 [13] = assay: In vitro cytotoxicity against MCF-7 cell line as percent of viable cells compared to control at a concentration of 15 uM; type: functional, cell-based; conditions: Homo sapiens
MCF7 [14] = assay: In vitro cytotoxicity against MCF-7 cell line expressed as percent of viable cells compared to untreated control at a concentration of 10 uM for 24 h; type: functional, cell-based; conditions: Homo sapiens; method in brief: as §3
MCF7 [15] = assay: In vitro cytotoxicity against MCF-7 cell line expressed as percent of viable cells compared to untreated control at a concentration of 100 uM for 24 h; type: functional, cell-based; conditions: Homo sapiens; method in brief: as §3
MCF7 [16] = assay: In vitro cytotoxicity against MCF-7 cell line expressed as percent of viable cells compared to untreated control at a concentration of 500 uM for 24 h; type: functional, cell-based; conditions: Homo sapiens; method in brief: as §3
MCF7 [17] = assay: In vitro cytotoxicity against MCF-7 cell line as percent of viable cells compared to control at a concentration of 10 uM; type: functional, cell-based; conditions: Homo sapiens
MCF7 [18] = assay: In vitro cytotoxicity against MCF-7 cell line as percent of viable cells compared to control at a concentration of 20 uM; type: functional, cell-based; conditions: Homo sapiens
MCF7 [19] = assay: In vitro cytotoxicity against MCF-7 cell line as percent of viable cells compared to control at a concentration of 40 uM; type: functional, cell-based; conditions: Homo sapiens
MCF7 [20] = assay: In vitro cytotoxicity against MCF-7 cell line expressed as percent of viable cells compared to untreated control at a concentration of 50 uM; type: functional, cell-based; conditions: Homo sapiens
Method in brief: (§4)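 Exponential-phase MCF-7 cells, grown in DMEM with 25 mM HEPES, 2 mM L-glutamine and 10% FCS at 37 °C and 5% CO2, were seeded at 250000 cells/well. After 24 h they got a single agent for 24 h at 10, 20, 35, 50 or 70 μM, then fresh medium. Viability was read by MTT (570 nm, 690 nm background) 5 days from treatment start, as % of untreated control.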

MCF7 [21] = assay: In vitro cytotoxicity against MCF-7 cell line expressed as percent of viable cells compared to untreated control at a concentration of 10 uM; type: functional, cell-based; conditions: Homo sapiens; method in brief: as §4
MCF7 [22] = assay: In vitro cytotoxicity against MCF-7 cell line expressed as percent of viable cells compared to untreated control at a concentration of 35 uM; type: functional, cell-based; conditions: Homo sapiens; method in brief: as §4
MCF7 [23] = assay: In vitro cytotoxicity against MCF-7 cell line expressed as percent of viable cells compared to untreated control at a concentration of 20 uM; type: functional, cell-based; conditions: Homo sapiens; method in brief: as §4
MCF7 [24] = assay: In vitro cytotoxicity against MCF-7 cell line expressed as percent of viable cells compared to untreated control at a concentration of 70 uM; type: functional, cell-based; conditions: Homo sapiens; method in brief: as §4

Substance	Viable cells (MCF7 [1])	Viable cells (MCF7 [2])	Viable cells (MCF7 [3])	Viable cells (MCF7 [4])	Viable cells (MCF7 [5])	IC50 (MCF7 [6])	also measured
FERROCENIUM TETRAFLUOROBORATE [listing 1 of 2 here]	100%	13%	100%	98%	99%	–	–
BLEOMYCIN [listing 1 of 2 here]	–	–	–	–	–	53 µM	–
DECAMETHYLFERROCENIUM TETRAFLUOROBORATE	–	–	–	–	–	58 µM	IC50 (MCF7 [7]): 35 µM; IC50 (MCF7 [8]): 74 µM; IC50 (MCF7 [9]): 86 µM
[sequence] TETRAFLUOROBORATE	32%	11%	100%	88%	10%	–	Viable cells (MCF7 [10]): 64%; Viable cells (MCF7 [11]): 7%; Viable cells (MCF7 [12]): 94%; Viable cells (MCF7 [13]): 34%; Viable cells (MCF7 [14]): 99%; Viable cells (MCF7 [15]): 14%; Viable cells (MCF7 [16]): 4%; Viable cells (MCF7 [17]): 88%; Viable cells (MCF7 [18]): 13%; Viable cells (MCF7 [19]): 3%
FERROCENIUMBORONIC ACID TETRAFLUOROBORATE	101%	8%	102%	101%	98%	–	–
BLEOMYCIN [listing 2 of 2 here]	–	–	–	–	–	–	Viable cells (MCF7 [20]): 48%; Viable cells (MCF7 [21]): 69%; Viable cells (MCF7 [22]): 57%; Viable cells (MCF7 [23]): 65%; Viable cells (MCF7 [24]): 51%
[sequence] ACID TETRAFLUOROBORATE	97%	17%	100%	98%	97%	–	–
1,1'-dimethylferrocenium tetrafluoroborate	93%	17%	99%	100%	90%	–	–
FERROCENIUM TETRAFLUOROBORATE [listing 2 of 2 here]	–	–	–	–	–	256 µM	IC50 (MCF7 [7]): 249 µM; IC50 (MCF7 [8]): 238 µM; IC50 (MCF7 [9]): 308 µM
